Compound activity: PubChem, several laboratories
ERa coact inh = ERα–SRC-1 coactivator interaction inhibitors, primary screen, biochemical, TR-FRET, ERα LBD, estradiol-bound; inhibition, % at 25.6 µM; Estrogen receptor (Homo sapiens), P03372; TR-FRET ER-alpha LBD / SRC-1 peptide; actives 1.7% (n = 86,000); in the data active = inhibition above about 50%
Target sequence (P03372 whole entry, looked up, the tested form may be a part): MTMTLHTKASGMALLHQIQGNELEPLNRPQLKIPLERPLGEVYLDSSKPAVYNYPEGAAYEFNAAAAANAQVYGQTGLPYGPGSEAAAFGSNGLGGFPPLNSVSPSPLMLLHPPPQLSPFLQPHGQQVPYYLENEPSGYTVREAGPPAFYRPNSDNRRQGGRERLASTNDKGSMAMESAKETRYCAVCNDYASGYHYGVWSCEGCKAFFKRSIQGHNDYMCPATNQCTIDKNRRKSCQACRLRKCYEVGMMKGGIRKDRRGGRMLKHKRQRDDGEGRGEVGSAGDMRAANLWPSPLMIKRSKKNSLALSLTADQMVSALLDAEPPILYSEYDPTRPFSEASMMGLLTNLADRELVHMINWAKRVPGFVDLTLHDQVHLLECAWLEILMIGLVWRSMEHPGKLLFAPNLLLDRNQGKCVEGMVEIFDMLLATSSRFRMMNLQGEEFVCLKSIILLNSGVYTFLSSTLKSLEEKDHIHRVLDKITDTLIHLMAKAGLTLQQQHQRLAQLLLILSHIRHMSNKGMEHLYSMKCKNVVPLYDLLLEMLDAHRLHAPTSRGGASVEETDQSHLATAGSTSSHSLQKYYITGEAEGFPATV
ERb coact inh = inhibitors of ERβ-SRC1 coactivator interaction, primary screen, biochemical, TR-FRET, ERβ LBD, SRC-1 peptide; TR-FRET ER-beta LBD / SRC1-Cy5 peptide binding; receptor agonist-loaded with 1 µM estradiol; inhibition, % at 25.6 µM; actives 1.3% (n = 86,000); AID 633, 2007;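 active = compounds whose percent inhibition of the receptor-coactivator binding signal exceeds about 50% in the single-dose screen, limit read from the data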
ERa coact pot = enhancers of ERα–SRC-1 coactivator binding, primary screen, biochemical, TR-FRET, ERα LBD, low estradiol; TR-FRET ERalpha-LBD/SRC-Cy5 coactivator binding, 2 h; 100 = basal binding, no effect; coactivator binding (% of control), % at 25.6 µM; actives 1.3% (n = 86,000); AID 639, 2007; in the data active = activity above about 200%;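 also: binding measured in presence of low estradiol as agonist stimulus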
SF1 activator = activators of human SF-1, primary screen, cell-based, CHO-K1, Gal4-SF-1 LBD, luciferase luminescence | CHO-K1 Gal4-SF-1 LBD luciferase reporter; % increase over DMSO SF-1-specific signal | activation, % at 10 µM | actives 1.9% (n = 65,000) | AID 522, 2006;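 active = activation above the mean activation of all tested compounds plus 3 SD, cut at about 50% in these data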
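Material: Transient Gal4-SF-1 LBD reporter, CHO-K1 | Input: 4,000 cells/well | Dosing: One dose, 10 µM compound, 1% DMSO | Incubation: 20 h compound treatment, 37 °C | Detection: SteadyLite luciferase luminescence | Evaluation: Percent activation relative to DMSO median and mock-transfected background | Benchmarks: DMSO-treated SF-1-transfected cells as negative, DMSO-treated mock-transfected cells lacking SF-1 as background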
RORA act = activators of orphan receptor RORA, primary screen, cell-based, luminescence; Nuclear receptor ROR-alpha (Homo sapiens), P35398; CHO-K1 Gal4-RORA LBD luciferase reporter; percent increase over mock-subtracted basal signal; activation, % at 10 µM; actives 1.5% (n = 65,000); AID 560, 2006;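 active = activation above the mean of all tested compounds plus 3 SD, cut at about 49% in these data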
BAP1 block = inhibitors of BAP1 deubiquitinase, primary screen, biochemical, Ub-AMC fluorescence, kinetic. Ubiquitin carboxyl-terminal hydrolase BAP1 (Homo sapiens), Q92560. recombinant BAP1, Ub-AMC hydrolysis fluorescence kinetic; hits give low values. calls only at 20 µM. actives 0.48% (n = 72,000). AID 436, 2006;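 active = activity remaining at or below 50% of control, provided the compound also passes the data quality filters; inactive = the rest, including low values that fail the filters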
A number is an active result; – = inactive; · = no result shown; [ ] = dose if it differs, or a comment. Most compounds without a hit are left out; they make up all but 5.1% or so of the library.

SMILES	ERa coact inh	ERb coact inh	ERa coact pot	SF1 activator	RORA act	BAP1 block
O=C(Nc1nnc(Cc2ccccc2)s1)c1ccccc1I	·	·	·	·	·	–
CCC(O)CNc1nc(-n2nc(C)cc2C)nc2sc3c(c12)CCCC3 (configuration not stated)	–	–	203.5	–	–	–
CCOc1ccc(C2NC(=O)NC(C)=C2C(=O)OCCSCC)cc1 (configuration not stated)	·	·	·	·	·	–
O=C(Cc1cccs1)Nc1ccc(-c2nnn(CC(=O)N3CCOCC3)n2)cc1	96[fluorescence artefact?]	93	–	–	–	–
CCNc1nc(Oc2ccc(C(=O)OC)cc2)nc(N(C)C)n1	·	·	·	–	–	–
CCn1c(C)nc2cc(-c3nnc(-c4c(-c5ccccc5)noc4C)o3)ccc21	–	–	373[fluorescence artefact?]	–	–	·
Cn1c(=O)[nH]c(=O)c2c1nc(SCC(=O)c1ccc(Cl)cc1)n2CCc1ccccc1	·	·	·	·	·	–
COc1ccc(-c2coc3c(CN4CCCCC4)c(O)c(CN4CCCCC4)c(O)c3c2=O)cc1	67[fluorescence artefact?]	–	–	–	–	–
COc1cc(C=Nc2c(C)n(C)n(-c3ccccc3)c2=O)ccc1OC(C)=O	·	·	·	·	·	–
COc1ccc(C2SCC(C(=O)NCc3ccc(F)cc3)N2C(C)=O)cc1 (configuration not stated)	–	–	513[fluorescence artefact?]	·	·	·
Cn1c(C(=O)NCCc2c[nH]c3ccccc23)cc2sccc21	–	–	–	79	74	–
Nc1ccc2oc(-c3ccc(-c4nc5ccc(N)cc5[nH]4)cc3)nc2c1	·	·	·	·	·	–
O=C(Cn1c2ccccc2c(=O)c2ccccc21)N1CCN(c2ccc([N+](=O)[O-])cc2)CC1	·	·	·	·	·	–
Oc1ccc(N=Cc2ccc(-c3cccs3)s2)cc1	–	62.5[fluorescence artefact?]	–	–	–	–
COc1ccc(-c2nnn(CC(=O)N3CCOCC3)n2)cc1	–	–	–	·	·	·
COc1cccc(C(=O)Nc2ncc3c(n2)CC(c2ccc(OC)cc2OC)CC3=O)c1 (configuration not stated)	–	–	–	57	–	–
Cc1ccc2oc(Nc3nc(C)cc(C)n3)nc2c1	–	–	–	–	52.2	–
COc1ccccc1C(=O)Nc1cccc2c1C(=O)c1ccccc1C2=O	·	·	·	·	·	–
CCOc1ccc2nc(COC(=O)c3ccco3)c(C(C)=O)[n+]([O-])c2c1	–	–	–	–	–	–
Cc1cc(=O)oc2cc(OCc3ccccc3F)c(Cl)cc12	·	·	·	·	·	–
O=C(CC(Nc1ccc(F)cc1)C(=O)O)c1ccccc1 (configuration not stated)	–	–	–	–	62	–
COc1ccc(CN(CCC2(c3ccccc3)CCOC(C)(C)C2)C(C)=O)cc1OC (configuration not stated)	·	·	·	·	·	–
O=C(CCNc1ccccc1)c1ccc2c(c1)OCO2	–	–	–	61.8	–	–
Cc1ccc(-c2n[nH]c(=S)n2/N=C/C=C/c2ccccc2[N+](=O)[O-])cc1	53[fluorescence artefact?]	–	323	·	·	·
CCc1ccccc1NC(=O)c1cnn2c1NC(c1cc(OC)c(OC)c(OC)c1)CC2C(F)(F)F (configuration not stated)	·	·	·	·	·	–
SMILES	ERa coact inh	ERb coact inh	ERa coact pot	SF1 activator	RORA act	BAP1 block
Cc1cccc(-c2nc(C#N)c(NC3CCCCC3)o2)c1	–	–	–	50	–	–
Cc1ccc2nc(SCC(=O)c3ccc4c(c3)OCO4)[nH]c2c1	–	–	–	·	·	·
N#Cc1c(N)nc(SCC(=O)c2cc3ccccc3oc2=O)c(C#N)c1-c1cccs1	·	·	·	·	·	–
COc1cc(-c2nnc(SCC(=O)c3cc(C)n(CC4CCCO4)c3C)o2)cc(OC)c1OC (configuration not stated)	–	–	–	–	–	–
Cn1c(-c2ccc3ccccc3n2)nc2cnccc21	–	–	–	65	55	–
Nc1ccc2nc(-c3ccc(Cl)cc3)[nH]c2c1	86.7[fluorescence artefact?]	–	–	64.5	82.4	–
O=C(Nc1ccccc1)N1CC=C(c2ccccc2)CC1	–	–	–	87.2	49.2	–
COc1ccc2c(c1)-c1cc(Cl)ccc1S(=O)(=O)N2S(=O)(=O)c1ccc2ccccc2c1	·	·	·	·	·	–
Cc1ccc(-c2nc3cc(NC(=O)c4ccc([N+](=O)[O-])cc4)ccc3o2)cc1	·	·	·	·	·	–
Clc1ccc(Cn2c(N=Cc3ccc4c(c3)OCO4)nc3ccccc32)cc1	·	·	·	·	·	–
Cn1c(SCC(=O)Nc2ccc3c(c2)oc2ccccc23)nnc1-c1ccccc1	52	–	251[fluorescence artefact?]	–	–	·
Cn1c(C(=O)NC2CCCCC2)cc2c(=O)n(C)c3ccccc3c21	–	–	–	–	–	–
CN(c1ccccc1C(=O)O)S(=O)(=O)c1ccc2c3c(cccc13)C(=O)N2	56.5	62.2	–	–	–	·
CCSc1nc2c(cnn2-c2ccc(C)c(C)c2)c(=O)[nH]1	70[fluorescence artefact?]	65[fluorescence artefact?]	239[fluorescence artefact?]	–	–	–
COc1ccc(Nc2ncnc3c2cnn3-c2ccccc2)cc1OC	–	–	–	–	–	–
O=C(OCC(=O)N1CCN(C(=O)c2ccco2)CC1)c1cc(-c2ccc(Cl)c(Cl)c2Cl)nc2ccccc12	–	–	–	·	·	·
Cc1oc2c(cc(NS(=O)(=O)c3ccc4c5c(cccc35)C(=O)N4)c3ccccc32)c1C(=O)OC(C)C	93[fluorescence artefact?]	57	–	·	·	·
Cc1nnc(Sc2nc(Sc3nnc(C)s3)nc(N3CCN(C)CC3)n2)s1	–	60[fluorescence artefact?]	–	–	–	–
CSc1nc2ccc3nc(NC(=O)c4ccc(Cl)s4)sc3c2s1	59[fluorescence artefact?]	–	–	·	·	·
Clc1cc(-n2nc(-c3ccccc3)cc2-c2ccccc2)ncn1	·	·	·	·	·	–
O=C(COc1ccc(Br)cc1)Nc1ccc(-c2nnc(-c3ccco3)o2)cc1	–	–	268[fluorescence artefact?]	–	–	·
CCC(CC)n1[nH]c(=O)c2c(C)cc(C)nc21	–	–	–	–	–	–
Cn1c(=O)c2c(ncn2Cc2ccccc2)n(C)c1=O	–	–	–	·	·	·
COc1ccc(-c2nn[nH]n2)cc1OC	–	–	–	·	·	·
O=C(COC(=O)C(O)c1ccccc1)c1ccc2c(c1)OCCO2 (configuration not stated)	–	–	421.0	·	·	·
SMILES	ERa coact inh	ERb coact inh	ERa coact pot	SF1 activator	RORA act	BAP1 block
Cn1c(=O)c2nc(-c3ccc(Cl)cc3Cl)oc2c2ccccc21	59[fluorescence artefact?]	–	–	–	–	–
CN(C)c1ccc(C(=O)Nc2nnc(-c3ccc(Cl)cc3)o2)cc1	64[fluorescence artefact?]	56[fluorescence artefact?]	–	–	–	–
Cc1ccc2nc(NC(=O)COC(=O)c3ccco3)sc2c1	–	–	–	–	60.6	–
Cc1cccc(C(=O)Nc2cccc(C(=O)N3CCOCC3)c2)c1	–	–	239	·	·	·
CC(=O)c1c(C)nn(C(=O)c2cccs2)c1C	–	–	–	–	–	–
Clc1ccc(-n2nnnc2Sc2ncnc3sccc23)cc1	–	–	–	–	–	–
c1cncc(-c2nc(-c3ccco3)cs2)c1	–	60[fluorescence artefact?]	–	–	–	–
C=C(C)Cn1c(C(C)NC(=O)CCC)nc2ccccc21 (configuration not stated)	–	–	–	–	–	·
COc1cccc(-c2cc(C(=O)N3CCCCC3C)no2)c1 (configuration not stated)	–	–	–	86.0	49.5	–
